Measured values taken from ChEMBL document CHEMBL2311525, “Design, synthesis, and pharmacological properties of new heteroarylpyridine/heteroarylpyrimidine derivatives as CB(2) cannabinoid receptor partial agonists” (J Med Chem, 2013).

Experiments:
[1] = biological target: Cannabinoid receptor 1 (Rattus norvegicus, UniProt P20272); assay: Displacement of [3H]CP-55,940 from Sprague-Dawley rat brain CB1 receptor by scintillation counting analysis
How it was run: (§1)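 Male Sprague-Dawley rat brain membranes, prepared by spinning at 2000g and then 40000g, in 50 mM Tris-HCl with 1 mM EDTA, 3 mM MgCl2 and 0.5% fatty-acid-free BSA, pH 7.4. Incubated with 1.0 nM [3H]CP-55,940, 40 μg protein/100 μL and test compound at 1 nM–10 μM. Filtered on GF/C. Ki by Cheng–Prusoff, n = 4.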

[2] = biological target: T1, Cannabinoid receptor 2 (Rattus norvegicus, UniProt Q9QZN9); assay: Displacement of [3H]CP-55,940 from Sprague-Dawley rat spleen CB2 receptor by scintillation counting analysis
T1 sequence (Q9QZN9 whole entry): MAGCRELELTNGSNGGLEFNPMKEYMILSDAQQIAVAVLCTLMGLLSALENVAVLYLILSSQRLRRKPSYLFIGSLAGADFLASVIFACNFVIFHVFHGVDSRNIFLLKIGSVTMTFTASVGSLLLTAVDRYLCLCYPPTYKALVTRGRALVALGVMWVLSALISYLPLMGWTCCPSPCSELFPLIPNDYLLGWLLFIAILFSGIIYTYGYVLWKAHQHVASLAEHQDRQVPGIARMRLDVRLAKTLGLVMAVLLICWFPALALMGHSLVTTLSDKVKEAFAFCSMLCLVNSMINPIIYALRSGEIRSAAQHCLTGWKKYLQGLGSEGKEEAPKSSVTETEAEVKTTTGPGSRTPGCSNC
How it was run: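 Male Sprague-Dawley rat spleen membranes, prepared by spinning at 2000g and then 40000g, in 50 mM Tris-HCl with 1 mM EDTA, 3 mM MgCl2 and 0.5% fatty-acid-free BSA, pH 7.4. Filtered on GF/C.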

[3] = biological target: T2, Cannabinoid receptor 1 (Homo sapiens, UniProt P21554); assay: Displacement of [3H]CP-55,940 from human recombinant CB1 receptor expressed in CHO cell membranes after 90 mins by scintillation counting analysis
[4] = biological target: T3, Cannabinoid receptor 2 (Homo sapiens, UniProt P34972); assay: Displacement of [3H]CP-55,940 from human recombinant CB2 receptor expressed in CHO cell membranes at 1 to 10000 nM after 60 mins by scintillation counting analysis
How it was run: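 Membranes from CHO cells expressing hCB2, spun at 100000g, in 50 mM Tris-HCl with 0.5% BSA, 5 mM MgCl2 and 1 mM EDTA, pH 7.4. Incubated with 0.5 nM [3H]CP-55,940 and compound at 1 nM–10 μM for 60 min at 30 °C. Filtered on GF/C and counted. Ki by Cheng–Prusoff, n = 4.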

[5] = biological target: Cannabinoid receptor 1 (Rattus norvegicus) (UniProt P20272); assay: Displacement of [3H]CP-55,940 from Sprague-Dawley rat brain CB1 receptor at 1 to 10000 nM by scintillation counting analysis; how it was run: as §1
[6] = biological target: T2, Cannabinoid receptor 1; assay: Displacement of [3H]CP-55,940 from human recombinant CB1 receptor expressed in CHO cell membranes at 1 to 10000 nM after 90 mins by scintillation counting analysis
How it was run: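 Membranes from CHO cells expressing hCB1, spun at 100000g, in 50 mM Tris-HCl with 0.5% BSA, 5 mM MgCl2 and 2.5 mM EDTA, pH 7.4. Incubated with 0.5 nM [3H]CP-55,940 and compound at 1 nM–10 μM for 90 min at 30 °C. Filtered on GF/C and counted. Ki by Cheng–Prusoff, n = 4.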

[7] = biological target: T4, Cannabinoid receptor 2 (Rattus norvegicus) (UniProt Q9QZN9); assay: Displacement of [3H]CP-55,940 from Sprague-Dawley rat spleen CB2 receptor at 1 to 10000 nM by scintillation counting analysis
T4 sequence (whole entry): T1 sequence (Q9QZN9 whole entry)
How it was run: as §1, with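 “rat spleen” for “rat brain”, “with 0.5” for “with 1.0”, “[3H]CP-55,940, 80” for “[3H]CP-55,940, 40”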

[8] = biological target: T3, Cannabinoid receptor 2; assay: Displacement of [3H]CP-55,940 from human recombinant CB2 receptor expressed in CHO cell membranes after 60 mins by scintillation counting analysis
[9] = species on record: Homo sapiens; assay: Selectivity ratio of Ki for CB1 receptor (unknown origin) to Ki for CB2 receptor (unknown origin)
[10] = biological target: T3, Cannabinoid receptor 2; assay: Agonist activity at human CB2 receptor expressed in CHO cells assessed as forskolin-stimulated [3H]cyclic-AMP accumulation by scintillation counting analysis relative to WIN 55,212-2; assay type: functional, cell-based
How it was run: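 CHO cells stably expressing human CB2, 1 × 10^6 cells/assay, in buffered saline (10 mM MgCl2, 5 mM glucose, 5 mM HEPES, pH 7.4, 37 °C) with 0.5 mM Ro 20-1724. Preincubated 10 min at 37 °C, then tested with 1 μM forskolin. Stopped with cold 6% TCA and ether-extracted. cAMP read by [3H]cAMP competition binding to beef adrenal binding protein with charcoal separation.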

[11] = biological target: T3, Cannabinoid receptor 2; assay: Agonist activity at human CB2 receptor expressed in CHO cells assessed as forskolin-stimulated [3H]cyclic-AMP accumulation by scintillation counting analysis; assay type: functional, cell-based

T2 sequence (P21554 whole entry): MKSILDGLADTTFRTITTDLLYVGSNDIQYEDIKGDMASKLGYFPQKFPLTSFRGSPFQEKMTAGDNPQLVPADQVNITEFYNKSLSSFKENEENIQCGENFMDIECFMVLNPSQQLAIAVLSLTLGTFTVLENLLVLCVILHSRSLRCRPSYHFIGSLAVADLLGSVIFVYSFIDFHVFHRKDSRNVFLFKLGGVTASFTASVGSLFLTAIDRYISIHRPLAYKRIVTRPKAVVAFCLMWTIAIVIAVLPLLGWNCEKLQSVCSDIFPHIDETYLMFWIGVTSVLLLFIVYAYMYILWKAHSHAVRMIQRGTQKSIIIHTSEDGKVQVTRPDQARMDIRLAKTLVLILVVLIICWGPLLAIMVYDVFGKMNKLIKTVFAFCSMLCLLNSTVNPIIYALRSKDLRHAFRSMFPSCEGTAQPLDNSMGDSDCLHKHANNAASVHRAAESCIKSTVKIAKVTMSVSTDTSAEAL
T3 sequence (P34972 whole entry): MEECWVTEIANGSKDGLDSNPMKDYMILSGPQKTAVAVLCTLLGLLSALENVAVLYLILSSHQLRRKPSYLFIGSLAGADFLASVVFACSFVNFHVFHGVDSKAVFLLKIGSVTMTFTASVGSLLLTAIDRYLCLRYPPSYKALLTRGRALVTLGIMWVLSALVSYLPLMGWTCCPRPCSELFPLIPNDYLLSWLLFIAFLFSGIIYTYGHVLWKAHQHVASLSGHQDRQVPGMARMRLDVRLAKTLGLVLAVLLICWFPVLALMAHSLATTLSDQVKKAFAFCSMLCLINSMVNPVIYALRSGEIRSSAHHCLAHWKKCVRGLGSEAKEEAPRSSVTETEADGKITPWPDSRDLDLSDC
Cannabinoid receptor 1 (Rattus norvegicus, UniProt P20272), sequence (P20272 whole entry): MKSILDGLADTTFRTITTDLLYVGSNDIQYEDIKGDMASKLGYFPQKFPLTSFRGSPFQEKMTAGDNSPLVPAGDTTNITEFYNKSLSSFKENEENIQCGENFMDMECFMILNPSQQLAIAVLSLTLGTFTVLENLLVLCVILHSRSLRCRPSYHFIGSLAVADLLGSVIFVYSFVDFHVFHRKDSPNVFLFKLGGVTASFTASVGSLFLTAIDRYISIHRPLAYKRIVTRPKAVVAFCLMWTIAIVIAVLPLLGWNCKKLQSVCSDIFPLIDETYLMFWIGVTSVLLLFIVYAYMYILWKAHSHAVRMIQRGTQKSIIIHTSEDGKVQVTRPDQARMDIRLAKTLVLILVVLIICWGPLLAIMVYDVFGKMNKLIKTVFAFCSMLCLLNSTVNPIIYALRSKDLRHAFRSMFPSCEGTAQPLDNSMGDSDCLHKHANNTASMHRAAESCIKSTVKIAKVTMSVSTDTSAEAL
Cannabinoid receptor 1 (Rattus norvegicus), sequence (P20272 whole entry): as above

Row | SMILES | Ki [1] [µM] | Ki [2] [µM] | Ki [3] [µM] | inhibition [4] [%] | inhibition [5] [%] | inhibition [6] [%] | inhibition [7] [%] | Ki [8] [µM] | Ratio Ki [9] | Emax [10] [%] | EC50 [11] [µM]
1 | CCCCCn1cc(C(=O)NC2CCCCCC2)c(=O)c2c(-c3ccccc3)nn(C)c21 | > 10 | > 10 | > 10 | 1 | 1 | 1 | 1 | > 10 | – | – | –
2 | Cc1ccc(Cn2cc(C(=O)NC3CCCCC3)c(=O)c3c(C)nn(C)c32)cc1 | > 10 | > 10 | > 10 | 33 | 38 | 35 | 29 | > 10 | – | – | –
3 | Cc1nn(C)c2c1c(=O)c(C(=O)NC1CCCCC1)cn2CCCCC#N | > 10 | > 10 | > 10 | 11 | 25 | 28 | 5 | > 10 | – | – | –
4 | CCCCCn1cc(C(=O)NC2CCCCC2)c(=O)c2c(-c3ccccc3)nn(C)c21 | > 10 | > 10 | > 10 | 1 | 18 | 23 | 1 | > 10 | – | – | –
5 | CCCCCn1cc(C(=O)Nc2ccc(F)cc2)c(=O)c2c(C)nn(C)c21 | > 10 | > 10 | > 10 | 37 | 48 | 44 | 27 | > 10 | – | – | –
6 | CCCCCCC(C)(C)c1cc(OC)c([C@@H]2C=C(CO)[C@H]3C[C@@H]2C3(C)C)c(OC)c1 | – | – | – | – | – | – | – | – | 400 | – | –
7 | CCCCCn1cc(C(=O)Nc2ccc(OC)cc2)c(=O)c2c(C)nn(C)c21 | > 10 | > 10 | > 10 | 33 | 46 | 38 | 24 | > 10 | – | – | –
8 | C=CCn1cc(C(=O)NC2CCCCC2)c(=O)c2c(C)nn(C)c21 | > 10 | > 10 | > 10 | 42 | 27 | 34 | 46 | > 10 | – | 58 | 0.587
9 | Cc1nn(C)c2c1c(=O)c(C(=O)NC1CCCCC1)cn2CCN1CCOCC1 | > 10 | > 10 | > 10 | 36 | 13 | 16 | 32 | > 10 | – | – | –
10 | CCOCCn1cc(C(=O)NC2CCCCC2)c(=O)c2c(C)nn(C)c21 | > 10 | > 10 | > 10 | 1 | 10 | 14 | 1 | > 10 | – | – | –
